Assay results from ChEMBL document CHEMBL1806466, “2-Amino-4-methyl-5-phenylethyl substituted-7-N-benzyl-pyrrolo[2,3-d]pyrimidines as novel antitumor antimitotic agents that also reverse tumor resistance” (Bioorg Med Chem, 2011).
Active and inactive are the calls of the source. The calls are words filed in the database; no cut-off is given here.

Assays:
[1] = test system: MCF7; assay: Resistance factor, ratio of IC50 for drug-resistant […] human NCI/ADR cells expressing Pgp in absence of vinblastin to IC50 for drug-sensitive human MCF7 cells in presence of 50 nM vinblastin; assay type: functional
[2] = Cytotoxic activity against Pgp-deficient human MCF7/VP cells expressing MRP1 after 48 hrs by sulforhodamine B assay; assay type: functional, cell-based
Outline: (§1)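 Cells plated at ~15% confluency and allowed 24 h to attach, then exposed to varying test concentrations for 48 h. Survival by SRB binding, reported as % decrease in binding versus ethanol solvent controls, mean of three wells. For NCI/ADR, exposure with 0 or 50 nM vinblastine; for MCF-7/VP, with 0 or 1 nM vincristine.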

[3] = test system: NCI/ADR; assay: Reversal of Pgp-mediated multidrug resistance in human NCI/ADR cells assessed as enhancement of cytotoxicity of vinblastine after 48 hrs by sulforhodamine B assay; assay type: cell-based
Outline: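 NCI/ADR cells plated at ~15% confluency and allowed 24 h to attach. […] Survival by SRB binding, each value the mean of three wells, with ethanol solvent controls. Pgp Antagonism Score = % survival without vinblastine / % survival with vinblastine.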

[4] = molecular target: Multidrug resistance-associated protein 1 (Homo sapiens, UniProt P33527); assay: Reversal of MRP1-mediated multidrug resistance in human MCF7/VP cells assessed as enhancement of cytotoxicity of vincristine after 48 hrs by sulforhodamine B assay; assay type: cell-based
Chain of Multidrug resistance-associated protein 1 (P33527 whole entry): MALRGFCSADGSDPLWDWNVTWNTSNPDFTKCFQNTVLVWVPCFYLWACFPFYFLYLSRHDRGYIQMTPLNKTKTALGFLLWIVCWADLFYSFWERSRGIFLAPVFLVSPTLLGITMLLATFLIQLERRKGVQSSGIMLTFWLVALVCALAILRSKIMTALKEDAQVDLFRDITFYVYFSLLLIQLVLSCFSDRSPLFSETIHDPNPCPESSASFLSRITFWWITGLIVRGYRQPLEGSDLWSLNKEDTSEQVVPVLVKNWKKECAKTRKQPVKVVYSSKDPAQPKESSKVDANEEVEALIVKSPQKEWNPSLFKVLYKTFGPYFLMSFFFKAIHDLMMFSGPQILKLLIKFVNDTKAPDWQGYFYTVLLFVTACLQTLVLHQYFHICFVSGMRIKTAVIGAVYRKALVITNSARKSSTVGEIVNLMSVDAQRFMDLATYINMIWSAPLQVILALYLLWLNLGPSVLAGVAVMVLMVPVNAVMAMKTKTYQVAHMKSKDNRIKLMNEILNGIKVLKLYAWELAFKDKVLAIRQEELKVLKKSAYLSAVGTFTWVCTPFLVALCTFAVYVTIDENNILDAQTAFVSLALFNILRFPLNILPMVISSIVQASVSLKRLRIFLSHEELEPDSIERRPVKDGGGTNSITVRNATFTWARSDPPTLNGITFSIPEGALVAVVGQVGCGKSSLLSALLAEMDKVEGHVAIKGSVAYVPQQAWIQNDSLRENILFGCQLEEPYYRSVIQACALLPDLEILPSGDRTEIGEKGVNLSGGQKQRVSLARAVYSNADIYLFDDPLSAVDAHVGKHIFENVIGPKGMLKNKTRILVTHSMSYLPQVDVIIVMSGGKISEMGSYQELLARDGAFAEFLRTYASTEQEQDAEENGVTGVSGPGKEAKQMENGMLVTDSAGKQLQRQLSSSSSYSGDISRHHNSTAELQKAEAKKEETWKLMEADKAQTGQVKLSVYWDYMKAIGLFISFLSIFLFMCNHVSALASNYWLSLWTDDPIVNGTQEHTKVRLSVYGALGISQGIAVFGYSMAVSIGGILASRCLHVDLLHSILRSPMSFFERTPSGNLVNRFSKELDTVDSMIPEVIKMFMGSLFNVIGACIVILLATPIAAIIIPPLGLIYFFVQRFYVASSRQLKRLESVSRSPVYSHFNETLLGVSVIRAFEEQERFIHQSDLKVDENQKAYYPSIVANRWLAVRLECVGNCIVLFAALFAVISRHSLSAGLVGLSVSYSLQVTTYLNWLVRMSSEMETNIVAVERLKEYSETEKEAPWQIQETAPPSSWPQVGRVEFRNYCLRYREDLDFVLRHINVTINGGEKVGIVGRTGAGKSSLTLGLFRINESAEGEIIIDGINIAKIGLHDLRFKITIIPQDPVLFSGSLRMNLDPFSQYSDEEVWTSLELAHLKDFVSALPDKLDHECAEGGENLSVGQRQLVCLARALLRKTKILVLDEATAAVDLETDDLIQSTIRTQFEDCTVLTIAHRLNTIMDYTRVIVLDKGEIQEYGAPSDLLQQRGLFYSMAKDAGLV
Outline: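 MCF-7/VP cells plated at ~15% confluency and allowed 24 h to attach. […] Survival by SRB binding. MRP1 Antagonism Score = % survival without vincristine / % survival with vincristine.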

[5] = organism: Bos taurus; assay: Effect on bovine brain microtubule depolymerization assessed as decrease in absorbance at wavelength 340 nm after 15 mins
Outline: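 Bovine brain tubulin purified by three assembly/disassembly cycles followed by ion exchange. Tubulin at 2.5 mg/mL […] in 1 M glutamate, pH 6.6, with 4% DMSO, preincubated with compound at 0 °C for 15 min. 0.5 mM GTP then added and samples warmed to 37 °C. A340 monitored about 60 min.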

[6] = Cytotoxic activity against drug-resistant […]-deficient human NCI/ADR cells expressing Pgp after 48 hrs by sulforhodamine B assay; assay type: functional, cell-based; conditions: NCI/ADR-RES; outline: as §1
[7] = test system: MCF7; assay: Cytotoxic activity against drug-sensitive Pgp-, MRP1-deficient human MCF7 cells after 48 hrs by sulforhodamine B assay; conditions: MCF7, 48 h
[8] = test system: MCF7; assay: Resistance factor, ratio of IC50 for Pgp-deficient human MCF7/VP cells expressing MRP1 in absence of vincristine to IC50 for drug sensitive human MCF7 cells in presence of 1 nM vincristine

Activity [5] | SMILES | Ratio IC50 [1] | IC50 [2] [µM] | Activity [3] | Activity [4] | IC50 [6] [µM] | IC50 [7] [µM] | Ratio IC50 [8]
inactive | COc1ccc(CCc2cn(Cc3ccccc3)c3nc(N)nc(C)c23)cc1OC | 0.29 | 7 | inactive | Not Active | 5 | 17 | 0.41
inactive | COc1cc(CCc2cn(Cc3ccccc3)c3nc(N)nc(C)c23)cc(OC)c1 | 0.48 | 17 | inactive | Active | 12 | 25 | 0.68
inactive | COc1cc(CCc2cn(Cc3ccccc3)c3nc(N)nc(C)c23)c(OC)c(OC)c1 | 0.66 | 63 | Active | Active | 33 | 50 | 1.26
inactive | Cc1nc(N)nc2c1c(CCc1ccccc1Cl)cn2Cc1ccccc1 | 0.55 | 15 | inactive | Not Active | 11 | 20 | 0.75
Active | COc1ccc(CCc2cn(Cc3ccccc3)c3nc(N)nc(C)c23)c(OC)c1OC | 0.61 | 20 | inactive | Active | 11 | 18 | 1.11
Active | CC[C@]1(O)C[C@H]2CN(CCc3c([nH]c4ccccc34)[C@@](C(=O)OC)(c3cc4c(cc3OC)N(C=O)[C@H]3[C@@](O)(C(=O)OC)[C@H](OC(C)=O)[C@]5(CC)C=CCN6CC[C@]43[C@@H]65)C2)C1 [VINCRISTINE] | 167 | 0.0093 | – | – | 100 | – | 15.5
inactive | COc1ccc(CCc2cn(Cc3ccccc3)c3nc(N)nc(C)c23)c(OC)c1 | 0.35 | 12 | Active | Not Active | 6 | 17 | 0.71
Active | COc1cc(CCc2cn(Cc3ccccc3)c3nc(N)nc(C)c23)cc(OC)c1OC | 0.83 | 0.25 | inactive | Not Active | 0.25 | – | 0.83
inactive | CC(=O)O[C@H]1C(=O)[C@@]2(C)[C@H]([C@H](OC(=O)c3ccccc3)[C@]3(O)C[C@H](OC(=O)[C@H](O)[C@@H](NC(=O)c4ccccc4)c4ccccc4)C(C)=C1C3(C)C)[C@]1(OC(C)=O)CO[C@@H]1C[C@@H]2O [PACLITAXEL] | 1080 | 0.0028 | – | – | 2.7 | – | 1.1
– | COc1ccccc1CCc1cn(Cc2ccccc2)c2nc(N)nc(C)c12 | 1.17 | 2.6 | Active | Not Active | 2.7 | – | 1.13
inactive | COc1cc(OC)c(OC)cc1CCc1cn(Cc2ccccc2)c2nc(N)nc(C)c12 | 0.66 | 15 | inactive | Not Active | 10 | 15 | 1
Active | CC[C@]1(O)C[C@@H]2CN(CCc3c([nH]c4ccccc34)[C@@](C(=O)OC)(c3cc4c(cc3OC)N(C)[C@H]3[C@@](O)(C(=O)OC)[C@H](OC(C)=O)[C@]5(CC)C=CCN6CC[C@]43[C@@H]65)C2)C1 [VINBLASTINE] | >134 | 0.003 | – | – | > 375 | – | 1.1
Active | COc1cccc(OC)c1CCc1cn(Cc2ccccc2)c2nc(N)nc(C)c12 | 0.54 | 20 | Active | Not Active | 12 | 22 | 0.91
